Assay outcomes from PubChem.
Only some compounds are listed: those with a hit (about 4.8% of all), similar ones and a draw of the others.
CSC inhib: cancer stem cell inhibition; cancer stem cell-like cells viability, luminescence; inhibition, % at 7.5 µM; 300,000 compounds, 1.1% hits; AID 2717; in the data active = inhibition above about 75%; inconclusive = no clear call, values can overlap the other calls; tested in HMLE shEcad cells
Mdm2-MdmX inh: human Mdm2/MdmX binding inhibition. O15151+Q00987. SaOS-2 split-luciferase Mdm2/MdmX complementation, luminescence. inhibition, % at 8 µM. 330,000 compounds, 3% hits. AID 485346;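 active = inhibition of at least 50% at 8 µM in the primary screen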
Target sequence (O15151 whole entry, looked up): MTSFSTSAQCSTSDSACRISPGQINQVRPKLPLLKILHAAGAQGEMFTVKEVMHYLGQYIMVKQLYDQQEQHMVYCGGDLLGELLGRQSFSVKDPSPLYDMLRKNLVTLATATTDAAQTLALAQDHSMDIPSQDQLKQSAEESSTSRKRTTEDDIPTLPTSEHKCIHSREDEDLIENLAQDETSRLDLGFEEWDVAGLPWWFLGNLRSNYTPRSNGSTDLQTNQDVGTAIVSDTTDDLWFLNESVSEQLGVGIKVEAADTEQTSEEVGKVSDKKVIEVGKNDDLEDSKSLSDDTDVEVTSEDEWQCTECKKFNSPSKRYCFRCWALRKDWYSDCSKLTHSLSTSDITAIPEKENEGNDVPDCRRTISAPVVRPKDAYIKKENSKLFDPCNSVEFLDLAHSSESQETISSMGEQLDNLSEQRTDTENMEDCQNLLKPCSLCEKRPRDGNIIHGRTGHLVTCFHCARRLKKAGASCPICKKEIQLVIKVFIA
Target sequence (Q00987 whole entry, looked up): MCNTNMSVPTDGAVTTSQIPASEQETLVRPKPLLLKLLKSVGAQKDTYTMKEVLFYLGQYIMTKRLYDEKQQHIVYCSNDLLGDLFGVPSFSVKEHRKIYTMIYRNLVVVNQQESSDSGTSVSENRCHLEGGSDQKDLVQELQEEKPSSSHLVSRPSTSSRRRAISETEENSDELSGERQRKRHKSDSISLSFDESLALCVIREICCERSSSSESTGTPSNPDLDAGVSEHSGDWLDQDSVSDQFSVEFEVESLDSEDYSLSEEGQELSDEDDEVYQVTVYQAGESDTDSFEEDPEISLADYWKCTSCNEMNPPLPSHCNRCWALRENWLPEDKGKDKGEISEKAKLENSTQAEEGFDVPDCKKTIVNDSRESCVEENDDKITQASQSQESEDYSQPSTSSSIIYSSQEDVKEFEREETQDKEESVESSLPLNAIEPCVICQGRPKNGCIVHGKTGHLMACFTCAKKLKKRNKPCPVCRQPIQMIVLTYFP
CHOP UPR activ: activators of apoptotic arm of unfolded protein response (CHOP). CHO-CHOP luciferase reporter, UPR activation, luminescence; percent of tunicamycin response over DMSO baseline. activation, % at 10 µM. 330,000 compounds, 0.34% hits. AID 449763;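 active = at 10 µM dose, activation of 40% or more, normalized to positive control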;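 note: 100% = tunicamycin at 10 µg/mL and 0% = DMSO alone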
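System: CHO CHOP reporter cells. Amount: 500 cells per well. Buffer or medium: F12 medium, 10% FBS. Compound dosing: one dose, 10 µM in 0.5% DMSO. Incubation: 6 h compound exposure at 37 °C after overnight seeding. Technique: Steady-Glo luciferase luminescence. Benchmarks: tunicamycin and DMSO controls.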
SKKanGAS inh: SKKanGAS growth inhibition. S. pyogenes SKKanGAS, kanamycin growth, BacTiter-Glo, 6 h. inhibition, % at 7.5 µM. 300,000 compounds, 1.3% hits. AID 1662;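 active = mean replicate score, as percent of positive control median, at least 50; inconclusive = mean below 50 but one replicate at or above 50; inactive = mean and every replicate below 50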;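 note: strain carries kanamycin resistance gene driven by streptokinase promoter and grows in 40 µg/ml kanamycin; loss of luminescence reflects streptokinase promoter inhibition or plain growth inhibition; 0% = median of DMSO wells and 100% = positive control at its reference dose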
XBP1 UPR activ: adaptive UPR (XBP1) activation; activation, % at 20 µM; AID 463104; 330,000 compounds, 0.33% hits; CHO-XBP1 luciferase reporter, IRE1-XBP1 UPR activation, luminescence; percent of tunicamycin response, DMSO as zero;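 active = versus positive control, 20 µM dose yields 30% or more activation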;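 note: 100% = tunicamycin at 10 µg/mL and 0% = DMSO only wells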
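Assay system: CHO-XBP1 luciferase reporter cells; Schedule: 6 h treatment, 37 °C; Detection: glow luminescence from Steady-Glo reagent; Benchmarks: high control tunicamycin 10 µg/mL final, low control DMSO vehicle only.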
Beta apoptosis: blocks beta cell apoptosis; INS-1E cytokine-induced death, ATP luminescence, 48 h; percent of positive-control rescue, neutral wells zero; protection from apoptosis, % (concentration not given with the values); 300,000 compounds, 0.8% hits; AID 435005;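 active = Every replicate reaches about 75%, or at least half do and their mean reaches it too, limit read from the data; inconclusive = At least half of replicates reach the limit but their mean does not; inactive = Under half of replicates reach the limit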;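 note: 0% = cytokine-treated negative control wells and 100% = positive control rescue; higher means more ATP so stronger rescue from cytokine killing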
XBP1 UPR conf: adaptive UPR (XBP1) activation, confirmed | 1,000 compounds, 63% hits | activation, % at 20 µM | CHO-XBP1 IRE1-XBP1 luciferase reporter, luminescence | shares compounds with XBP1 UPR activ | AID 485299;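 active = reporter signal at least 30% of the positive control's activation in two or more of four replicate wells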;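 note: plate controls were DMSO negative control for no effect and tunicamycin 10 µg/mL positive control for full effect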
Mdm2 MdmX conf: confirmation of human Mdm2/MdmX interaction inhibitors | shares compounds with Mdm2-MdmX inh | Mdm2-MdmX binding, luminescent assay | inhibition, % at 8 µM | 10,000 compounds, 55% hits | AID 489028; in the data active = inhibition above about 40%
FLuc counter: counter-screen for Mdm2/MdmX inhibitors: full-length luciferase; shares compounds with Mdm2-MdmX inh; SaOS-2 full-length luciferase counterscreen, luminescence; inhibition, % at 8 µM; 6,200 compounds, 77% hits; AID 504607;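 active = mean inhibition at 8 µM reaching about 37%, which flags the compound as non-specific, limit read from the data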;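 note: p53-null SaOS-2 cells with luciferase driven by a doxycycline-inducible promoter; compound on cells about two nights before reading with doxycycline added after day one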
* marks the source's active call; other numbers are inactive results; ? = inconclusive; · = no result given.

SMILES	CSC inhib	Mdm2-MdmX inh	CHOP UPR activ	SKKanGAS inh	XBP1 UPR activ	Beta apoptosis	XBP1 UPR conf	Mdm2 MdmX conf	others
COc1ccc2[nH]c3c(c2c1)CCNC3c1ccc([N+](=O)[O-])o1 (stereo not drawn)	20.5	18.8	0.9	4.4	-5.5	4.2	·	·
Cc1cc(Nc2cccc([N+](=O)[O-])c2)n2c(nc3ccccc32)c1C#N	83.1*	98.0*	18.4	42.3	37.0*	107.7*	11.6	90.8*	FLuc counter=30.7
COCCCNC(=O)c1cc2cc3cc(OC)ccc3nc2o1	0.6	-16.6	-0.4	-3.7	0.6	2.5	·	·
Cc1cc(OCC(=O)NNC(=S)NCC2CCCO2)cc(C)c1Cl (stereo not drawn)	-22.7	-6.6	4.1	9.1	3.4	0.9	·	·
Cc1ccc2nc(-c3ccncc3)c(Nc3ccccc3)n2c1	-25.6	43.8	1.0	-5.5	1.3	-9.3	·	·
Cc1ccc(S(=O)(=O)N2C[C@@H]3[C@H]4CC[C@H](C4)[C@@H]3[C@@H](C)[C@H]2C#N)cc1	·	17.4	1.0	·	-0.9	·	·	·
Cc1ccc(/C=C2/Sc3ccc(C(=O)NCc4ccccn4)cc3NC2=O)cc1	-8.8	69.8*	7.1	-0.9	32.0*	1.4	0.4	32.3
CC1CCc2cc(F)ccc2N1C(=O)CSc1nnc2c(n1)[nH]c1ccc(F)cc12 (stereo not drawn)	45.8	84.3*	2.3	20.4	66.9*	40.8	50.9*	23.5
CCOC(=O)c1cnc2c(C)cc(Cl)cc2c1N1CCN(C)CC1	-1.9	24.0	3.0	0.9	-6.0	9.3	·	·
O=C(/C=C/c1c(Cl)cccc1Cl)NCCCn1ccnc1	-31.5	3.7	-0.8	-4.2	2.1	7.9	·	·
Cn1c(CC(=O)NNC(=O)c2cccnc2)nc2ccccc21	·	-6.3	1.3	·	-2.9	-7.4	·	·
COc1ccc(NC(=O)c2ccccc2NC(=O)CSc2ccc(Cl)cc2)cc1	-5.9	83.9*	2.3	-6.9	35.0*	4.4	6.2	43.0*	FLuc counter=70.7*
CCOc1ccc(C(=O)Nc2cc(C)c3c(=O)oc4ccccc4c3n2)cc1	0.6	64.8*	-0.2	9.3	51.8*	-3.4	2.5	-21.1
CC(C)N(C(=O)[C@H]1C[C@H](CC(=O)NCC23CC4CC(CC(C4)C2)C3)C(=O)N2CCc3c([nH]c4ccc(Cl)cc34)[C@]12C)C(C)C	·	92.1*	9.4	·	39.1*	·	50.2*	49.8*	FLuc counter=72.5*
COc1ccc(/C(N)=N/OC(=O)Cc2ccc(C)cc2)cc1OC	5.9	-55.8	0.9	-3.5	0.0	-1.5	·	·
CCOc1ccc(N(CC(=O)NC2CC2)S(=O)(=O)c2ccc(C)cc2)cc1	-23.7	-24.8	-0.5	-3.2	-6.6	2.4	·	·
Cc1[nH]c2ccccc2c1/C=C/c1nc2ccccc2c(=O)n1-c1ccc([N+](=O)[O-])cc1	9.3	64.3*	8.5	-2.5	47.3*	6.8	36.0*	-16.2
CCc1cc2cc3c(cc2nc1SCC(=O)Nc1nccs1)OCO3	-7.9	70.9*	8.2	-20.1	57.3*	17.4	14.1	19.9
CCOC(=O)c1nnn2c1nc(Nc1cccc(C(F)(F)F)c1)c1ccccc12	9.8	82.1*	30.1	3.6	70.1*	57.6	40.7*	30.5
CCN(CC(=O)Nc1ccccc1C(F)(F)F)C(=O)c1ccc2[nH]c3c(c2c1)CC(C)CC3 (stereo not drawn)	21.7	-8.2	0.1	-12.7	-1.1	9.8	·	·
CN(C)c1ccnc(Nc2ccccc2)c1C#N	-6.3	-8.0	-2.5	4.1	-3.5	1.7	·	·
c1cnc2ccc3ncccc3c2c1	24.3	8.6	0.1	-9.0	-2.6	5.8	·	·
O=C(CCl)Nc1ccccc1Sc1ccc(Cl)cc1	42.2	78.8*	25.4	7.9	45.1*	-16.5	7.4	71.0*	FLuc counter=55.3*
CC(=O)c1cccc(NC(=O)CN2CCc3cc4c(cc3C2C)OCCCO4)c1 (stereo not drawn)	-13.2	24.3	-2.4	-2.5	-4.4	-1.1	·	·
CC1CN(S(=O)(=O)c2ccc(C(=O)Nc3nc(-c4cc5ccccc5o4)cs3)cc2)CC(C)O1 (stereo not drawn)	28.7	76.1*	12.8	4.0	48.2*	54.5	134.1*	19.9
SMILES	CSC inhib	Mdm2-MdmX inh	CHOP UPR activ	SKKanGAS inh	XBP1 UPR activ	Beta apoptosis	XBP1 UPR conf	Mdm2 MdmX conf	others
CC(C)Oc1ccc(Cl)cc1Nc1nc(NCCO)nc(N2CCCC2)n1	55.2	47.4	0.7	10.4	5.0	·	·	·
Cc1cccc(NC(=O)/C(C#N)=C/c2cn(CC(=O)NCc3ccco3)c3ccccc23)c1C	9.0	89.5*	1.3	5.8	57.4*	-3.8	167.9*	49.4*	FLuc counter=64.5*
COc1cc(N(C(=O)Cc2cccs2)C(C(=O)NC2CCCCC2)c2ccc(C)cc2)ccc1-n1cnnn1 (stereo not drawn)	0.1	84.4*	-0.6	28.2	35.1*	15.9	37.5*	18.9
O=C1C(Cl)=C(N2CCC(C(=O)O)CC2)C(=O)c2ccccc21	25.6	-20.4	2.3	16.1	-0.7	-27.6	·	·
CCOc1ccccc1CNC(=O)C1CCN(c2nnc(C)c3c(C)n(-c4ccc(C)cc4)nc23)CC1	17.7	99.8*	34.6	-3.1	63.9*	59.3	85.0*	75.5*	FLuc counter=5.2
COc1cccc(-c2c(C(=O)N/N=C(\C)c3ccncc3)nnn2-c2nonc2N)c1	-11.4	18.8	2.3	-0.1	-6.8	-11.0	·	·
CN(C)c1nc(SCCOC(=O)c2ccccc2)nc(N(C)C)n1	-6.1	-1.8	1.6	-1.6	-1.9	-7.0	·	·
CCOc1cccc2sc(N(CCCN(C)C)C(=O)c3ccc(S(=O)(=O)N4CCc5ccccc5C4)cc3)nc12	21.6	82.4*	26.8	5.7	34.7*	1.6	14.1	34.5
O=C(NC1CCCc2ccccc21)c1ccccc1OC(F)F (stereo not drawn)	-1.1	17.4	-0.1	-1.5	-0.3	-7.1	·	·
COc1ccccc1C(=O)Nc1ccccc1SC(=O)c1ccccc1OC	58.2	62.6*	11.7	22.4	33.6*	29.3	23.7	39.9	FLuc counter=90.5*
O=C(NCCCN1CCOCC1)c1nn(-c2ccccc2)c(=O)c2ccccc12	-9.4	-2.2	-1.1	16.5	-3.4	-4.5	·	·
Cc1ccc2c(c1)C(=O)C(=O)N2Cc1ccc(Cl)cc1	40.0	67.7*	4.6	·	37.2*	-2.6	29.9*	23.6
COc1ccc(-c2ccc3c(c2)S(=O)(=O)c2cccc(C(=O)NCCOc4ccccc4Cl)c2C3=O)cc1OC	·	95.3*	24.2	·	94.1*	91.0*	45.6*	27.9
